Screens from PubChem BioAssay.
NF-kB neuron act: activators of NF-kB expression in neurons, primary screen, cell-based, HTS; human neuronal cells, NF-kB reporter expression; stronger effect = higher value; fold change at 12.5 µM; 1.6% of 190,000 active; in the data active = fold change above about 3.3
STAT3 inh: IL-6 driven STAT3 reporter inhibitors, primary screen, U3A cells, luciferase, luminescence, MLSCN library. IL-6 STAT3-luciferase reporter; host cell line lacks STAT1. inhibition, % at 5.5 µM. 0.89% of 190,000 active. AID 862, 2007;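 active = inhibition above the mean inhibition across all screened compounds plus 3 SD, cut at about 44% in these data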
APP 5'UTR act: activators of APP 5'UTR luciferase reporter, primary screen, SH-SY5Y cells; SH-SY5Y APP 5'UTR luciferase reporter, luminescence; zero percent = DMSO vehicle wells; 1% of 190,000 active; activation, % at 2 µM; AID 1276, 2008;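 active = activation above a set limit, based on mean plus 3 SD of controls, cut at about 140% in these data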
STAT1 blocker: STAT1 signaling inhibitors, primary screen, cell-based, HTS, luciferase reporter; NIH 3T3 STAT1-luciferase reporter, IFN-gamma, luminescence; inhibition, % at 5.5 µM; 0.35% of 200,000 active;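 active = inhibition above a set limit, the mean inhibition across all tested compounds plus 3 SD, cut at about 34% in these data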
STAT3 activator: IL-6 driven STAT3 reporter potentiators, primary screen, U3A cells, luciferase, luminescence, MLSCN library; AID 871, 2007; IL-6 STAT3-luciferase reporter; 100% = signal with IL-6 EC80 alone; activation (% of control), % at 5.6 µM; 0.91% of 190,000 active;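 active = activation above the screen-wide mean of compound activation plus 3 SD, cut at about 130% in these data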
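system = STAT3-luciferase reporter U3A cells | reagent = IL-6 stimulus at 33 ng/mL final | timing = 1 h compound pre-exposure, 6 h IL-6 stimulation, 37 °C | measured by = luminescence | evaluation = % activation versus median of IL-6-stimulated wells | control set = IL-6-only wells as 100% reference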
STAT1 activator: STAT1 signaling activators, primary screen, cell-based, HTS, luciferase reporter; 2.6% of 200,000 active; NIH 3T3 STAT1-luciferase reporter, IFN-gamma, luminescence; 100% = IFN-gamma alone, no compound; AID 932, 2007; activation (% of control), % at 5.5 µM;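 active = activation above the screen-wide mean activation plus 3 SD, cut at about 130% in these data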
STAT1 activ conf: STAT1 signaling activators, confirmation, cell-based, HTS, luciferase reporter; 97% of 1,200 active; shares compounds with STAT1 activator; AID 1262, 2008; NIH 3T3 STAT1-luciferase reporter, IFN-gamma potentiation, luminescence; 100% = IFN-gamma EC80 alone, no compound; activation (% of control), % at 5.7 µM;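 active = activation above a set limit carried over from the earlier primary STAT1 screen, cut at about 140% in these data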
NFkB act: NF-kB reporter activators, TNF-alpha stimulated, counter-screen for STAT1 activator project, cell-based, HEK293T, luciferase luminescence; shares compounds with STAT1 activator; 100% = TNF-alpha with vehicle only; activation (% of control), % at 5.7 µM; 43% of 1,200 active;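 active = activation above the mean of solvent-only control wells plus 3 SD, set per campaign, cut at about 130% in these data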;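 note: TNF-alpha given at a submaximal dose yielding about 80% of full reporter signal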
STAT3 act 2: STAT3 reporter activation by STAT1 hits, confirmation, counter-screen for STAT1 activator project, U3A cells, luciferase, luminescence. IL-6; cells lack STAT1; 100 = IL-6 alone, no compound effect. 46% of 1,200 active. shares compounds with STAT1 activator. AID 1316, 2008. activation (% of control), % at 5.7 µM;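 active = activation above the solvent-only control well mean plus 3 SD, set per plate batch, cut at about 110% in these data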;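 note: higher means more STAT3 reporter activation so hits are non-selective activators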
Hits are given with their value; n = inactive; x = not tested or not shown. Most compounds without a hit are left out; they make up all but 4.9% or so of the library.

SMILES	NF-kB neuron act	STAT3 inh	APP 5'UTR act	STAT1 blocker	STAT3 activator	STAT1 activator	STAT1 activ conf	NFkB act	STAT3 act 2
COc1ccc(C2C(=O)c3ccccc3C2=O)cc1	n	n	n	n	n	n	x	x	x
Cc1ccc(Nc2nc(C3CC3)cs2)cc1	8.82	n	239.3	n	n	151.2	228.3	n	n
Cc1ccc(-c2nnc(N)s2)cc1	n	n	n	n	n	n	x	x	x
Cc1cccnc1Nc1nc(-c2ccc(O)cc2)cs1	7.36	n	n	n	n	151.1	204.7	141.4	110.8
Clc1ccc(-c2cnn3c(-c4ccncc4)ccnc23)cc1	3.6	n	221	n	n	157	237	n	n
COc1ccc(CNC(=O)c2ccc(C(C)C)cc2)cc1	3.74	n	n	n	n	151.2	176.8	144.0	128.3
Cc1ccc(C)c(NC(=S)Nc2cccc3cnccc23)c1	n	n	n	n	n	n	x	x	x
N#CC(=C1CCCC1)c1nc(-c2ccccc2)cs1	8.1	n	n	n	n	166	215	154	122
C=CCNC(=O)C1CCN(c2ccc(S(=O)(=O)N3CCOCC3)cc2[N+](=O)[O-])CC1	n	n	n	n	n	n	x	x	x
N#Cc1cccnc1Nc1ccc(Cl)cc1	n	n	n	n	n	n	x	x	x
N#C/C(=C\c1ccc(N2CCOCC2)o1)c1ccccc1	n	n	n	n	n	161	235	150	126
COc1ccccc1NC(=O)C1=C(C)NC(=O)NC1c1cccs1 (stereo not drawn)	n	n	n	n	n	n	x	x	x
C=CCN1C=CC(=C/C=C(/C#N)C(=O)OCC)C=C1	4.6	n	143	n	n	175	210	133	117
O=C(Nc1cnc2ccccc2c1)c1ccco1	6.21	n	156.7	n	n	152.5	183.0	n	n
COc1ccc([N+](=O)[O-])cc1N(CC(=O)N1CCCC1)S(C)(=O)=O	n	n	n	n	n	n	x	x	x
Cc1c(O)ccoc1=O	n	x	n	n	x	n	x	x	x
Oc1[nH]c2ccccc2c1C=Nc1ccc2c(c1)OCO2	4.9	n	141	n	n	192	263	144	n
COc1ccc(N=C2S/C(=C\c3cc(C)n(C)c3C)C(=O)N2C)cc1	n	n	n	n	n	n	x	x	x
Cc1cc(C(=O)CSc2nnc(-c3cccnc3)n2-c2ccccc2F)c(C)n1CC1CCCO1 (stereo not drawn)	n	n	n	n	n	n	x	x	x
CCn1c(O)c(/C=C2\C=Nc3ccccc32)sc1=O	n	n	154.2	n	n	178.5	174.6	140.0	126.3
CCOC(=O)c1sc2nc(N3CCOCC3)c3c(c2c1N)CC(C(C)C)OC3 (stereo not drawn)	n	n	n	n	n	n	x	x	x
Cc1ccc(NC(=O)c2noc3c2CCCCC3)cc1	8.1	n	140.0	n	n	155.6	243.0	135.8	n
Clc1ccc(-c2cn3c(n2)SCC3)cc1	4.76	n	153.1	n	n	158.4	182.7	137.1	122.2
Cc1ccc2oc(-c3cccc(NC(=O)Cn4cnc5c(=O)n(C)c(=O)n(C)c54)c3)nc2c1	n	n	n	n	n	n	x	x	x
Cc1ccc(Nc2cc(C)nn2-c2nc(C)cc(=O)[nH]2)cc1	n	n	n	n	n	232	181	167	n
